The record followed here is ChEMBL document CHEMBL4837203, “Innovative C2-symmetric testosterone and androstenedione dimers: Design, synthesis, biological evaluation on prostate cancer cell lines and binding study to recombinant CYP3A4” (Eur J Med Chem, 2021).

Structures are written as SMILES.

Test [1] concerns LNCaP. The test is described as follows: Antiproliferative activity against androgen-sensitive human LNCaP cells assessed as inhibition of cell growth incubated for 48 hrs by MTT assay. The class given is functional, cell-based. Summed up: (§1)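 MTT assay. Cells were seeded at 8 × 10^3/well and left overnight, then grown 48 h in fresh medium with a range of compound concentrations. They were stained with 0.5 mg/mL MTT for 3 h, solubilised in 10% Triton X-100 in acidic isopropanol (0.1 N HCl), and read at 590 nm. Growth inhibition was calculated against control plates fixed on the treatment day. LNCaP and PC3 were kept in RPMI with 10% calf serum. Three replicate wells per condition, three independent repeats.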
Background: Tetrazolium assays rely on reduction of a dye to a coloured formazan, in cell work by metabolically active cells.

The subject of another test is PC-3. The test is described as follows: Antiproliferative activity against androgen-insensitive human PC-3 cells assessed as inhibition of cell growth incubated for 48 hrs by MTT assay. The class given is functional, cell-based. The note with it: PC-3, 48 h. Summed up: as §1
In another test the test system is DU-145. The test is described as follows: Antiproliferative activity against androgen-insensitive human DU-145 cells assessed as inhibition of cell growth incubated for 48 hrs by MTT assay. The class given is functional, cell-based. The note with it: DU-145, 48 h.
The test system of test [2] is LNCaP. In words: Antiproliferative activity against androgen-sensitive human LNCaP cells assessed as inhibition of DHT-induced cell growth at 1 uM incubated for 48 hrs by MTT assay relative to non-stimulation. The class given is functional. Also on record: scale not given: the % may be the effect or the level left. The method, boiled down:
(§2)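 LNCaP cells seeded at 8 × 10^3/well in RPMI with 10% FBS and grown 48 h. Then treated with 0.1 nM DHT alone or with test agent at 0.125, 0.25, 0.5 or 1 μM for 48 h. Control was 0.1% DMSO. MTT for 3 h at 37 °C, OD read at 590 nm. Growth expressed as fold of DMSO control. Triplicate wells, three independent repeats.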

The subject of test [3] is LNCaP. In words: Antiproliferative activity against androgen-sensitive human LNCaP cells assessed as inhibition of testosterone-induced cell growth at 0.25 uM incubated for 48 hrs by MTT assay. More on the design: scale not given: the % may be the effect or the level left. The class given is functional. The method, boiled down: (§3)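 Androgen-stimulated proliferation in LNCaP: cells seeded at 8 × 10^3/well in RPMI with 10% FBS and grown 48 h. Then exposed 48 h to 0.1 nM testosterone alone or combined with test agent at 0.125–1 μM. Vehicle control was 0.1% DMSO. Read-out was MTT (3 h, 37 °C) at OD 590 nm, as fold induction versus vehicle. Triplicate wells ×3 repeats.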

For test [4], the system named is LNCaP. In words: Antiproliferative activity against androgen-sensitive human LNCaP cells assessed as inhibition of DHT-induced cell growth at 0.25 uM incubated for 48 hrs by MTT assay relative to non-stimulation. The class given is functional. More on the design: scale not given: the % may be the effect or the level left. Summed up: (§4)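 LNCaP cells were seeded at 8 × 10^3/well in medium with 10% FBS and grown 48 h. They were then exposed for 48 h to 0.1 nM testosterone or DHT, alone or with compound at 0.125, 0.25, 0.5 or 1 μM. Vehicle control was 0.1% DMSO. Read-out was MTT for 3 h at 37 °C, then OD 590 nm, given as fold proliferation versus vehicle. Triplicate wells, three independent repeats; SEM, n = 3.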

Test [5] deals with LNCaP. The test is described as follows: Antiproliferative activity against androgen-sensitive human LNCaP cells assessed as inhibition of DHT-induced cell growth at 0.125 uM incubated for 48 hrs by MTT assay. The class given is functional. More on the design: scale not given: the % may be the effect or the level left. The method, boiled down: as §2
Test [6] has as its system LNCaP. The test is described as follows: Antiproliferative activity against androgen-sensitive human LNCaP cells assessed as inhibition of testosterone-induced cell growth at 1 uM incubated for 48 hrs by MTT assay relative to non-stimulation. The class given is functional. Also on record: scale not given: the % may be the effect or the level left. Summed up:
as §4

The target of test [7] is T1, Cytochrome P450 3A4 (Homo sapiens, UniProt P08684). The test is described as follows: Inhibition of human CYP3A4 assessed as dissociation constant. The class given is ADME. The method, boiled down: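 Spectral titration of 2 μM codon-optimized full-length human CYP3A4 in 0.1 M phosphate pH 7.4 with 20% glycerol and 1 mM DTT, at ambient temperature. Ligand was added from DMSO in small aliquots, keeping final solvent below 2%. Absorbance difference spectra were recorded, and Kd was taken from hyperbolic or quadratic fits to the titration plots.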
T1 sequence (P08684 whole entry): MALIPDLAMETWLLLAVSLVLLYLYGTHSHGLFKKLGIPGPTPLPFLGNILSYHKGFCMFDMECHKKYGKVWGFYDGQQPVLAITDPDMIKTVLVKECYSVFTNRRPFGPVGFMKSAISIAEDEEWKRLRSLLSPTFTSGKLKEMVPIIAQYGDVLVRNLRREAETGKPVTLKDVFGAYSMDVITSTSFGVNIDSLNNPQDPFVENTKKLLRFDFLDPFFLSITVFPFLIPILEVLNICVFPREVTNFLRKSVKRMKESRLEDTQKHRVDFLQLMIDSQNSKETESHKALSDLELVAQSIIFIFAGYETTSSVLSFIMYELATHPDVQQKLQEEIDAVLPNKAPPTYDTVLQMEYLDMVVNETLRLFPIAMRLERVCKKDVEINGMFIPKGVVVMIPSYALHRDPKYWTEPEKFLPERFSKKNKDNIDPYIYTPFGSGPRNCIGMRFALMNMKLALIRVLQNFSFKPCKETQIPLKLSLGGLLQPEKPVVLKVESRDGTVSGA

In test [8] the test system is LNCaP. In words: Antiproliferative activity against androgen-sensitive human LNCaP cells assessed as inhibition of DHT-induced cell growth at 0.5 uM incubated for 48 hrs by MTT assay relative to non-stimulation. The class given is functional. More on the design: scale not given: the % may be the effect or the level left. The method, boiled down:
as §2

Test [9] relates to LNCaP. In words: Antiproliferative activity against androgen-sensitive human LNCaP cells assessed as inhibition of testosterone-induced cell growth at 0.125 uM incubated for 48 hrs by MTT assay relative to non-stimulation. Also on record: scale not given: the % may be the effect or the level left. The class given is functional. The method, boiled down: as §3
For test [10], the target named is T1, Cytochrome P450 3A4. The test is described as follows: Inhibition of recombinant human CYP3A4 using BFC as substrate. The class given is ADME. Summed up:
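Codon-optimized full-length recombinant human CYP3A4 in a soluble reconstituted system. Activity measured was debenzylation of 7-benzyloxy-4-(trifluoromethyl)coumarin; IC50 values were determined.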

Test [11] deals with LNCaP. The test is described as follows: Antiproliferative activity against androgen-sensitive human LNCaP cells assessed as inhibition of testosterone-induced cell growth at 0.5 uM incubated for 48 hrs by MTT assay relative to non-stimulation. Also on record: scale not given: the % may be the effect or the level left. The class given is functional. The method, boiled down: as §3

The test system of test [12] is LNCaP. The test is described as follows: Antiproliferative activity against androgen-sensitive human LNCaP cells assessed as inhibition of DHT-induced cell growth at 0.125 uM incubated for 48 hrs by MTT assay relative to non-stimulation. The class given is functional. More on the design: scale not given: the % may be the effect or the level left. The method, boiled down: as §2

In general, IC50 refers to the concentration needed to halve the response being measured. As to `C[C@]12CC[C@H]3[C@@H](C([C@H]4C=CC[C@H]5C(=O)OC(=O)[C@@H]45)CC4=CC(=O)CC[C@@]43C)[C@@H]1CC[C@@H]2O` (some centres not stated), the values for the IC50 in the test on LNCaP [1], with PC-3 and in the test on DU-145 were 131 µM, 62.5 µM and 86.5 µM, respectively.

For `C=C/C=C/[C@@H]1CC2=CC(=O)CC[C@]2(C)[C@H]2CC[C@]3(C)C(=O)CC[C@H]3[C@H]12`, the IC50 in the test with LNCaP [1] is 33.5 µM; in the test with PC-3, 51.7 µM; in the test with DU-145, 21.3 µM.

The term Kd denotes the free concentration of one partner at which half of the binding sites on the other are occupied at equilibrium, for simple one-to-one binding. On to `C[C@]12CC[C@H]3[C@@H]([C@H](/C=C/C=C/C=C/[C@@H]4CC5=CC(=O)CC[C@]5(C)[C@H]5CC[C@]6(C)[C@@H](O)CC[C@H]6[C@H]45)CC4=CC(=O)CC[C@@]43C)[C@@H]1CC[C@@H]2O`, for which the Activity in the test on LNCaP [2] is 100%; with LNCaP [3], 86%; in the test on LNCaP [4], 83%; in the test with LNCaP [5] it was 45%; in the test on LNCaP [6], 98%; with LNCaP [8], 83%. Further, the Activity in the test with LNCaP [9] is on record as 45%; in the test with LNCaP [11] it was 100%; with LNCaP [12], 76%. In addition, the Kd on Cytochrome P450 3A4 [7] was determined as 5.5 µM. For the same compound, the IC50 in the test on LNCaP [1] was determined as 12 µM; in the test on PC-3, 13.6 µM; with DU-145, 14.4 µM; on Cytochrome P450 3A4 [10] it was 1.2 µM.

Regarding `C[C@]12CC[C@H]3[C@@H]([C@H](C/C=C/C[C@@H]4CC5=CC(=O)CC[C@]5(C)[C@H]5CC[C@]6(C)[C@@H](O)CC[C@H]6[C@H]45)CC4=CC(=O)CC[C@@]43C)[C@@H]1CC[C@@H]2O`, at Cytochrome P450 3A4 [7], the Kd was determined as 7.1 µM. The IC50 on Cytochrome P450 3A4 [10] came out at 6.5 µM.

Turning to `C[C@]12CC[C@H]3[C@@H]([C@H](C/C=C\C[C@@H]4CC5=CC(=O)CC[C@]5(C)[C@H]5CC[C@]6(C)[C@@H](O)CC[C@H]6[C@H]45)CC4=CC(=O)CC[C@@]43C)[C@@H]1CC[C@@H]2O`, the Kd at Cytochrome P450 3A4 [7] was determined as 0.37 µM. For the same compound, the IC50 on Cytochrome P450 3A4 [10] stood at 0.8 µM.

For the compound `C[C@]12CC[C@H]3[C@@H]([C@H](/C=C/C=C/C=C/[C@@H]4CC5=CC(=O)CC[C@]5(C)[C@H]5CC[C@]6(C)[C@H](O)CC[C@H]6[C@H]45)CC4=CC(=O)CC[C@@]43C)[C@@H]1CC[C@H]2O`, the Activity was determined as 100% in the test on LNCaP [2]; 100% in the test on LNCaP [3]; 84% in the test with LNCaP [4]; 45% with LNCaP [5]; 84% with LNCaP [6]; 86% with LNCaP [8]. Moreover, the Activity with LNCaP [9] is listed as 82%; in the test with LNCaP [11], 112%; in the test on LNCaP [12], 54%. The Kd on Cytochrome P450 3A4 [7] worked out at 1.6 µM. Besides, the IC50 was determined as 37.1 µM in the test on LNCaP [1], 44.5 µM with PC-3, 21.4 µM with DU-145 and 22 µM at Cytochrome P450 3A4 [10].

Regarding `C=C/C=C/[C@@H]1CC2=CC(=O)CC[C@]2(C)[C@H]2CC[C@]3(C)[C@@H](O)CC[C@H]3[C@H]12`, the IC50 in the test with LNCaP [1] was found to be 28.8 µM; in the test on PC-3, 34.1 µM; in the test on DU-145, 29 µM.

`C[C@]12CCC(=O)C=C1C[C@@H](/C=C/C=C/C=C/[C@@H]1CC3=CC(=O)CC[C@]3(C)[C@H]3CC[C@]4(C)C(=O)CC[C@H]4[C@H]13)[C@@H]1[C@@H]2CC[C@]2(C)C(=O)CC[C@@H]12`: at Cytochrome P450 3A4 [7], the Kd was determined as 1.4 µM. Besides, the half-maximal inhibitory concentration (IC50) in the test on LNCaP [1] was 72.7 µM; with PC-3 it was 29 µM; in the test with DU-145 it was 53.6 µM; at Cytochrome P450 3A4 [10] it was 3.6 µM.

In the case of `C=C/C=C/[C@@H]1CC2=CC(=O)CC[C@]2(C)[C@H]2CC[C@]3(C)[C@H](O)CC[C@H]3[C@H]12`, the IC50 with LNCaP [1] was determined as 16.6 µM; in the test with PC-3, 31.5 µM; in the test on DU-145, 23.8 µM.

With `CC(=O)O[C@]1(C(C)=O)CC[C@H]2[C@@H]3C=C(Cl)C4=CC(=O)[C@@H]5C[C@@H]5[C@]4(C)[C@H]3CC[C@@]21C` [CYPROTERONE ACETATE], the IC50 with LNCaP [1] is 59.6 µM; in the test on PC-3 it was 56.9 µM; with DU-145, 50.7 µM.
